Reference: ChEMBL document CHEMBL3877264, “Quinolidene-rhodanine conjugates: Facile synthesis and biological evaluation” (Eur J Med Chem, 2017)
In brackets after ≈: the same amount, converted by molar mass.

Assays:
Staphylococcus aureus = experiment: Growth inhibition of Staphylococcus aureus NCIM 2010 at 30 ug/ml measured after 12 hrs relative to control; type: functional; conditions: NCIM 2010, 12 h, read-out: GI
Method in brief: (§1)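 Bacteria grown in LB at 37 °C and 180 rpm to OD 1. Compounds added to wells, then 0.1% inoculum of 1 OD culture (620 nm). Growth read as OD at 620 nm after 8 h for gram-negative and after 12 h for gram-positive strains.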

Escherichia coli = experiment: Growth inhibition of Escherichia coli NCIM 2688 at 10 ug/ml measured after 8 hrs relative to control; type: functional; conditions: NCIM 2688, 8 h, read-out: GI; method in brief: as §1
Pseudomonas fluorescens = experiment: Antibacterial activity against Pseudomonas fluorescens NCIM 2036 measured after 8 hrs; type: functional; conditions: NCIM 2036, 8 h; method in brief: as §1
[1] = tested on: Mycobacterium tuberculosis; experiment: Growth inhibition of Mycobacterium tuberculosis H37Ra ATCC 25177 at active stage at 50 ug/ml measured after 8 days by XTT dye based two fold dilution method relative to control; type: functional; conditions: H37Ra ATCC 25177, 192 h, read-out: GI
Method in brief: (§2)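 MTB H37Ra was grown in Dubos medium, then exposed in Mycobacterium pheli minimal medium (pH 6.6) to compounds dissolved in DMSO. The assay ended on day 8 (active) or day 12 (dormant). Viable cells were measured by XTT reduction menadione assay at 470 nm, blank-corrected, relative to vehicle control. Triplicates were expressed as mean ± SD. MIC came from dose-response curves.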

[2] = tested on: Mycobacterium tuberculosis; experiment: Growth inhibition of Mycobacterium tuberculosis H37Ra ATCC 25177 at active stage at 12.5 ug/ml measured after 8 days by XTT dye based two fold dilution method relative to control; type: functional; conditions: H37Ra ATCC 25177, 192 h, read-out: GI
[3] = tested on: Mycobacterium tuberculosis; experiment: Growth inhibition of Mycobacterium tuberculosis H37Ra ATCC 25177 at active stage at 3.13 ug/ml measured after 8 days by XTT dye based two fold dilution method relative to control; type: functional; conditions: H37Ra ATCC 25177, 192 h, read-out: GI; method in brief: as §2
[4] = tested on: Mycobacterium tuberculosis; experiment: Growth inhibition of Mycobacterium tuberculosis H37Ra ATCC 25177 at active stage at 0.78 ug/ml measured after 8 days by XTT dye based two fold dilution method relative to control; type: functional; conditions: H37Ra ATCC 25177, 192 h, read-out: GI; method in brief: as §2
[5] = tested on: Mycobacterium tuberculosis; experiment: Growth inhibition of Mycobacterium tuberculosis H37Ra ATCC 25177 at dormant stage at 25 ug/ml measured after 12 days by XTT dye based two fold dilution method relative to control; type: functional; conditions: H37Ra ATCC 25177, 288 h, read-out: GI; method in brief: as §2
[6] = tested on: Mycobacterium tuberculosis; experiment: Growth inhibition of Mycobacterium tuberculosis H37Ra ATCC 25177 at dormant stage at 3.13 ug/ml measured after 12 days by XTT dye based two fold dilution method relative to control; type: functional; conditions: H37Ra ATCC 25177, 288 h, read-out: GI; method in brief: as §2
[7] = tested on: Mycobacterium tuberculosis; experiment: Growth inhibition of Mycobacterium bovis BCG ATCC 35743 at dormant stage at 12.5 ug/ml measured after 12 days by nitrate reductase dye based two fold dilution method relative to control; type: functional; conditions: BCG str. ATCC 35743, 288 h, read-out: GI
[8] = tested on: Mycobacterium tuberculosis; experiment: Growth inhibition of Mycobacterium bovis BCG ATCC 35743 at dormant stage at 1.56 ug/ml measured after 12 days by nitrate reductase dye based two fold dilution method relative to control; type: functional; conditions: BCG str. ATCC 35743, 288 h, read-out: GI
Method in brief: (§3)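 M. bovis BCG was grown in Dubos medium and assayed in Mycobacterium pheli minimal medium (pH 6.6), with compounds from DMSO stocks. Incubation lasted 8 days for active and 12 days for dormant cultures. Viability was read by nitrate reductase at 540 nm against cell-free blanks, with vehicle set as 100% growth. Primary screen was at 30, 10 and 3 µg/ml, in triplicate, mean ± SD. MIC was taken from dose-response curves.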

[9] = tested on: Mycobacterium tuberculosis; experiment: Growth inhibition of Mycobacterium bovis BCG ATCC 35743 at active stage at 12.5 ug/ml measured after 8 days by nitrate reductase dye based two fold dilution method relative to control; type: functional; conditions: BCG str. ATCC 35743, 192 h, read-out: GI
[10] = tested on: Mycobacterium tuberculosis; experiment: Growth inhibition of Mycobacterium bovis BCG ATCC 35743 at active stage at 1.56 ug/ml measured after 8 days by nitrate reductase dye based two fold dilution method relative to control; type: functional; conditions: BCG str. ATCC 35743, 192 h, read-out: GI; method in brief: as §3
[11] = tested on: Mycobacterium tuberculosis; experiment: Growth inhibition of Mycobacterium bovis BCG ATCC 35743 at dormant stage at 3 ug/ml measured after 12 days by nitrate reductase dye based two fold dilution method relative to control; type: functional; conditions: BCG str. ATCC 35743, 288 h, read-out: GI; method in brief: as §3
[12] = Antifungal activity against Cryptococcus neoformans NCIM 576 by standard agar method; type: functional
Method in brief: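 MICs determined by standard agar method; DMSO as solvent control.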

[13] = Cytotoxicity against primary HUVEC assessed as growth inhibition at 100 ug/ml measured after 48 hrs by MTT assay relative to control; type: toxicity, cell-based; conditions: human, read-out: GI
[14] = Cytotoxicity against human A549 cells measured after 48 hrs by MTT assay; type: toxicity, cell-based
[15] = Cytotoxicity against human HeLa cells measured after 48 hrs by MTT assay; type: toxicity, cell-based
[16] = Selectivity index, ratio of GI50 for HUVEC to MIC for Mycobacterium bovis BCG ATCC 35743 at dormant stage; conditions: pooled result: one value given for 6 cell lines, strains, targets or settings
Method in brief: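 SI is the cell-line GI50 divided by the dormant-stage mycobacterial MIC. […] THP-1 macrophages were PMA-differentiated for 24 h.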

[17] = tested on: Mycobacterium tuberculosis; experiment: Growth inhibition of Mycobacterium bovis BCG ATCC 35743 at active stage measured after 8 days by nitrate reductase dye based two fold dilution method; type: functional; conditions: BCG str. ATCC 35743, 192 h; method in brief: as §3

| Compound | inhibition of growth at 30 µg/mL (Staphylococcus aureus) [%] | inhibition of growth at 10 µg/mL (Escherichia coli) [%] | MIC (Pseudomonas fluorescens) [µg/mL] | inhibition of growth at 50 µg/mL [1] [%] | inhibition of growth at 12.5 µg/mL [2] [%] | inhibition of growth at 3.13 µg/mL [3] [%] | inhibition of growth at 0.78 µg/mL [4] [%] | inhibition of growth at 25 µg/mL [5] [%] | inhibition of growth at 3.13 µg/mL [6] [%] | inhibition of growth at 12.5 µg/mL [7] [%] | inhibition of growth at 1.56 µg/mL [8] [%] | inhibition of growth at 12.5 µg/mL [9] [%] | inhibition of growth at 1.56 µg/mL [10] [%] | inhibition of growth at 3 µg/mL [11] [%] | MIC [12] [µg/mL] | inhibition at 48 h, 100 ug/ml [13] [%] | GI50 at 48 h [14] [µg/mL] | GI50 at 48 h [15] [µg/mL] | Selectivity Index [16] | IC50 [17] [µg/mL] | further results |
| --- | --- | --- | --- | --- | --- | --- | --- | --- | --- | --- | --- | --- | --- | --- | --- | --- | --- | --- | --- | --- | --- |
| CCOc1ccc2nc(Cl)c(/C=C3\SC(=S)NC3=O)cc2c1 | -29.8 | 77.2 | > 30 | 100 | 101 | 94.8 | -4.44 | 105 | 71.7 | 101 | 75.5 | 98.2 | 93.4 | 91 | 50 (≈ 143 µM) | 33 | > 100 | > 100 | 50 | – | – |
| Cc1cccc2cc(/C=C3\SC(=S)NC3=O)c(Cl)nc12 | 12.6 | 27.5 | > 30 | 102 | 76.3 | 39.9 | 20.1 | 103 | -0.35 | 95.4 | -20.5 | 99.5 | -33.4 | -6.23 | 100 (≈ 312 µM) | 14.9 | > 100 | > 100 | 10.4 | 3.7 (≈ 11.5 µM) | IC90 [17]: 6.5 µg/mL (≈ 20.3 µM) |
| O=C(O)CN1C(=O)/C(=C/c2cc3cc(F)ccc3nc2Cl)SC1=S | -19 | -8.65 | > 30 | 82.8 | -3.91 | -12.6 | -48.2 | 27.7 | 9.18 | 99.8 | 99.4 | – | – | 23.9 | 25 (≈ 65.3 µM) | 31.2 | > 100 | > 100 | – | > 30 | IC90 [17]: > 30 µg/mL |
| COc1ccc2nc(Cl)c(/C=C3\SC(=S)NC3=O)cc2c1 | 103 | -36.1 | > 30 | 101 | 85.2 | 38.4 | -20.6 | 87.8 | 4.7 | 93.8 | -28.8 | 96 | -39.1 | -46.3 | 100 (≈ 297 µM) | 29.4 | > 100 | > 100 | 14.7 | 3.7 (≈ 11 µM) | IC90 [17]: 5 µg/mL (≈ 14.8 µM) |
